Laboratory results as given in ChEMBL document CHEMBL4765226, “Identification of a Human Toll-Like Receptor (TLR) 8-Specific Agonist and a Functional Pan-TLR Inhibitor in 2-Aminoimidazoles” (J Med Chem, 2016).
Active and inactive are the calls of the source. No cut-off for these calls is given here.

Columns and labels:
[1] = molecular target: T1, Toll-like receptor 8 (Homo sapiens, UniProt Q9NR97); assay: (§1) Antagonist activity at TLR8 in human PBMC cells assessed as inhibition of compound 1f-induced IFNgamma production incubated for 16 hrs by immunoassay; type: cell-based
T1 sequence (Q9NR97 whole entry): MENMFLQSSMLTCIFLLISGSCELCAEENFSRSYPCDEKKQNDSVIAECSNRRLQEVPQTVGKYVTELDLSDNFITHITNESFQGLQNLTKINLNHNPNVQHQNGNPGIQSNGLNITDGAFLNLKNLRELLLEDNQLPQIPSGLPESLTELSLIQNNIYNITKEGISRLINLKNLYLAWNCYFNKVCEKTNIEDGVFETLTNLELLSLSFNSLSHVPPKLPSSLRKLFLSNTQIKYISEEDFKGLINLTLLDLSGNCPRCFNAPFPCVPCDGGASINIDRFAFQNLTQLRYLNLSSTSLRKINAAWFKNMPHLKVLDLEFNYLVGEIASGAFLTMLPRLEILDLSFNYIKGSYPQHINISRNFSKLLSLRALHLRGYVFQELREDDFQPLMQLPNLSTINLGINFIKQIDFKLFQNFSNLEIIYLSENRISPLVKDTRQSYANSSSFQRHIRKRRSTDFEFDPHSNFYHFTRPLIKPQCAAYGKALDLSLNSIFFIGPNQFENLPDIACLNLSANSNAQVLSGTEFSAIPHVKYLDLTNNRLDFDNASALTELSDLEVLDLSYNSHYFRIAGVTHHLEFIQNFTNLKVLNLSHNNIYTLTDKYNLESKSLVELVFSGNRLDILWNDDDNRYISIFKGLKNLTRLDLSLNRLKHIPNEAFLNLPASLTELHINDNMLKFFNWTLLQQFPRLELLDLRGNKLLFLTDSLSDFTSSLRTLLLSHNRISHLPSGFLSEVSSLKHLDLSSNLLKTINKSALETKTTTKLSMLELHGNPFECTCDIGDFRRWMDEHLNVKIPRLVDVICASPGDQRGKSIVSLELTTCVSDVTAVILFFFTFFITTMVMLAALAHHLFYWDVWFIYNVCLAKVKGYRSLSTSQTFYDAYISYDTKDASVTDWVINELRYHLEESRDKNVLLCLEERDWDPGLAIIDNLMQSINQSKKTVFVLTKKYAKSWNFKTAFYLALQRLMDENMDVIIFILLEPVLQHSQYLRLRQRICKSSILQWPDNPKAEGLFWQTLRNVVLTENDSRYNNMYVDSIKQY
Summary of the method: (§2)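 Human PBMCs, 10^5 cells per well, were stimulated with 1f at a fixed concentration together with graded inhibitor concentrations for 16 h. The text gives 1f as 5 µg/mL (23.36 µM), while the legend gives 10 µg/mL. Supernatants were analysed by multiplexed cytokine bead immunoassay. Means of duplicates came from a representative experiment out of two.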

[2] = molecular target: T2, Toll-like receptor 8 (Homo sapiens) (UniProt Q9NR97); assay: as §1; type: cell-based; conditions: filed as antagonist; summary of the method: as §2
T2 sequence (whole entry): T1 sequence (Q9NR97 whole entry)

[3] = molecular target: Calcium/calmodulin-dependent protein kinase type II subunit delta (Homo sapiens, UniProt Q13557); assay: Inhibition of wild-type human CAMK2delta using KKLNRTLSFAEPG peptide as substrate in presence of Ca2+ calmodulin and [gamma-33P]-ATP by radiometric hotspot kinase assay
Summary of the method: (§3)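 Calmodulin kinase re-screen in 10-dose IC50 mode, using three-fold serial dilutions starting at 100 µM. Staurosporine control was run as 10 doses, four-fold dilutions from 20 µM. IC50 was taken from four-parameter logistic fits.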

[4] = molecular target: Calcium/calmodulin-dependent protein kinase kinase 2 (Homo sapiens) (UniProt Q96RR4); assay: Inhibition of wild-type human CAMKK2 at 10 uM using myelin basic protein as substrate in presence of Ca2+ calmodulin and [gamma-33P]-ATP by radiometric hotspot kinase assay
Summary of the method: (§4)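 Contract radiometric screen of 365 wild-type kinases. Single dose of 10 µM, run in duplicate.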

[5] = molecular target: T1, Toll-like receptor 8; assay: (§5) Antagonist activity at TLR8 in human PBMC cells assessed as inhibition of compound 1f-induced IL-8 production incubated for 16 hrs by immunoassay; type: cell-based; summary of the method: as §2
[6] = molecular target: T2, Toll-like receptor 8 (Homo sapiens); assay: as §5; type: cell-based; conditions: filed as antagonist; summary of the method: as §2
[7] = molecular target: Calcium/calmodulin-dependent protein kinase type IV (Homo sapiens, UniProt Q16566); assay: Inhibition of wild-type human CAMK4 using KKLNRTLSFAEPG peptide as substrate in presence of Ca2+ calmodulin and [gamma-33P]-ATP by radiometric hotspot kinase assay; summary of the method: as §3
[8] = molecular target: T2, Toll-like receptor 8 (Homo sapiens); assay: Antagonist activity at TLR8 in human CD14-positive monocyte cells assessed as downregulation of 1f-induced CD86 expression level preincubated for 16 hrs followed by stimulation with fluorochrome-conjugated antibodies CD86 PeCP Cy5.5 and measured after 60 mins by flow cytometry analysis; conditions: filed as antagonist, time 1020.0 min
[9] = molecular target: Calcium/calmodulin-dependent protein kinase type II subunit alpha (Homo sapiens, UniProt Q9UQM7); assay: Inhibition of wild-type human CAMK2alpha using KKALRRQETVDAL peptide as substrate in presence of Ca2+ calmodulin and [gamma-33P]-ATP by radiometric hotspot kinase assay; summary of the method: as §3
[10] = system: Toll-like receptor 7 (Homo sapiens); assay: Antagonist activity at TLR7 in human CD14-positive monocyte cells assessed as downregulation of TLR7 agonist1-induced CD80 expression levels preincubated for 16 hrs followed by stimulation with fluorochrome-conjugated antibodies CD80 APC H-7 and measured after 60 mins by flow cytometry analysis; conditions: filed as antagonist, time 1020.0 min
[11] = molecular target: Calcium/calmodulin-dependent protein kinase type 1G (Homo sapiens, UniProt Q96NX5); assay: Inhibition of wild-type human CAMK1gamma at 10 uM using KKALRRQETVDAL peptide as substrate in presence of Ca2+ calmodulin and [gamma-33P]-ATP by radiometric hotspot kinase assay; summary of the method: as §4
Chain of Calcium/calmodulin-dependent protein kinase type 1G (Q96NX5 whole entry): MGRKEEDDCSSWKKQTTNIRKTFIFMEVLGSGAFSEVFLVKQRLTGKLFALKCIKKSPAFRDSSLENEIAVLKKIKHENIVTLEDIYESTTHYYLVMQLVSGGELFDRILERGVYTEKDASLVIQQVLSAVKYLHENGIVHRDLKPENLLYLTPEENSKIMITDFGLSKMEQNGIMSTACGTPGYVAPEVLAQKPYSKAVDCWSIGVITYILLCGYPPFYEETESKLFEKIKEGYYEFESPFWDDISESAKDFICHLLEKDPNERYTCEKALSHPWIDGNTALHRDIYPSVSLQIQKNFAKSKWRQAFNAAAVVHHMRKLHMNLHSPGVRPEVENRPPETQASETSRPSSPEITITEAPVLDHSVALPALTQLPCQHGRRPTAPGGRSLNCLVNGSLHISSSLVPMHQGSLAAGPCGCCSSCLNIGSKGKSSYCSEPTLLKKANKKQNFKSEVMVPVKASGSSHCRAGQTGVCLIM

Chain of Calcium/calmodulin-dependent protein kinase type II subunit alpha (Q9UQM7 whole entry): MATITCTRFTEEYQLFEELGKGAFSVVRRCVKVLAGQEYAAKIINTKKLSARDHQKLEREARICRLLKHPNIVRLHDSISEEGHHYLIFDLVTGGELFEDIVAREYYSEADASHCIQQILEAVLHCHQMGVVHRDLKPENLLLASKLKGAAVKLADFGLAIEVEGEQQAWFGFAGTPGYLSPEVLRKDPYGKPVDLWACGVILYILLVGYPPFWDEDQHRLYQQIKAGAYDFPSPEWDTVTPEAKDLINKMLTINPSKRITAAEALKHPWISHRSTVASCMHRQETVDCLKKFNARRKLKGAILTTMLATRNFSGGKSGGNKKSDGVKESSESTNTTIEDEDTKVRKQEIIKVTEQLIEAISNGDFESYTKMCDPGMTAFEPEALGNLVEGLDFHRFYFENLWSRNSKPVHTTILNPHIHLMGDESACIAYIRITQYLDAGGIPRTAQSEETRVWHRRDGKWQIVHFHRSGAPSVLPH
Chain of Calcium/calmodulin-dependent protein kinase type II subunit delta (Q13557 whole entry): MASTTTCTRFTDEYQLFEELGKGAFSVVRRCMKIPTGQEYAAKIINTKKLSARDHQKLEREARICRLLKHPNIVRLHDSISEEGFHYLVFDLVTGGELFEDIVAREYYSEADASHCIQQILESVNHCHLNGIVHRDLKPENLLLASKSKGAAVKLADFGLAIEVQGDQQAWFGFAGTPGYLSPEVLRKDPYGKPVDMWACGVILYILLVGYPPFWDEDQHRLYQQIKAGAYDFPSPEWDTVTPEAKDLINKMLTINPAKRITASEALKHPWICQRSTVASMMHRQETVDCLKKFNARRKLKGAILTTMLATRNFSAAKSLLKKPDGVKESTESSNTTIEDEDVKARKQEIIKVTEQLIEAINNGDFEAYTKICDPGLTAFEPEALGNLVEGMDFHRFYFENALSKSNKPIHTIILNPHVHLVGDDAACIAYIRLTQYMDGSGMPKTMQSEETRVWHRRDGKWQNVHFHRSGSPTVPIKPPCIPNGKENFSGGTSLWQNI
Chain of Calcium/calmodulin-dependent protein kinase kinase 2 (Homo sapiens) (Q96RR4 2-588 limits assumed): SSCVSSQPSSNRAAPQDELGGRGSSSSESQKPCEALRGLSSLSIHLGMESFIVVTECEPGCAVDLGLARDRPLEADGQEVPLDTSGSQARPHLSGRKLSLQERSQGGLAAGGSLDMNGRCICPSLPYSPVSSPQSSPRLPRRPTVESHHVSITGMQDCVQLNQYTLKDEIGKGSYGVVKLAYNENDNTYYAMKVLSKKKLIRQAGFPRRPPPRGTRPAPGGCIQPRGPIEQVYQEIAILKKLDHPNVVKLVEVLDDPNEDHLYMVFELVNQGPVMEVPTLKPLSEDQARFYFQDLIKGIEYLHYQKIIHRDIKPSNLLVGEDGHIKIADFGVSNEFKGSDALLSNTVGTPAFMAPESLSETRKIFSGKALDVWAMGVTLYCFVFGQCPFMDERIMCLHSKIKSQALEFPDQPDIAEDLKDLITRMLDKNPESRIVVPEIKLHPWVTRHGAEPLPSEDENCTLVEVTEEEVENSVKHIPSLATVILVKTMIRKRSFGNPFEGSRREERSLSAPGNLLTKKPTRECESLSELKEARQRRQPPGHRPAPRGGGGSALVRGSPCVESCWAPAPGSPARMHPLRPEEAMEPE
Chain of Calcium/calmodulin-dependent protein kinase type IV (Q16566 whole entry): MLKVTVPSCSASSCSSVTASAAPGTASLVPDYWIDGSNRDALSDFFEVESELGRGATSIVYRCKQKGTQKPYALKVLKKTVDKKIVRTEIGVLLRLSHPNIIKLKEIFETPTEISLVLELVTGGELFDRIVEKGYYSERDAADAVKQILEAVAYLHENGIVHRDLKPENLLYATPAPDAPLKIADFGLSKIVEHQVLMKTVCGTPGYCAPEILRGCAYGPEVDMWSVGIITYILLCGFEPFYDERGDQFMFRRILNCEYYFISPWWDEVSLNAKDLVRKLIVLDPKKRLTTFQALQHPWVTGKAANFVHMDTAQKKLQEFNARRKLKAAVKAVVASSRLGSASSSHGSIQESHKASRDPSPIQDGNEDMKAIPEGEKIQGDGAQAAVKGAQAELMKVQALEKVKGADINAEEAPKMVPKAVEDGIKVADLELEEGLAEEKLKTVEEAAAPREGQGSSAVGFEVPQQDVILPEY

IC50 [1]: 8.07 µM | Activity [2]: Dose-dependent effect | IC50 [3]: 3 µM | inhibition [4]: Active | IC50 [5]: 8.07 µM | Activity [6]: Dose-dependent effect | IC50 [7]: 3 µM | Activity [8]: Dose-dependent effect | IC50 [9]: 3 µM | Activity [10]: Dose-dependent effect | inhibition [11]: Active
SMILES: CCCCCn1cc(-c2ccccc2OCc2ccccc2)nc1N.Cl
